Data published in ChEMBL document CHEMBL1148725, “2,2,2-Trichloro-N-({2-[2-(dimethylamino)ethyl]-1,3-dioxo-2,3-dihydro-1H-benzo[de]isoquinolin- 5-yl}carbamoyl)acetamide (UNBS3157), a novel nonhematotoxic naphthalimide derivative with potent antitumor activity” (J Med Chem, 2007).
Active and inactive are the calls of the source. The rule behind the calls is not given here.

Columns and labels:
[1] = test system: Mus musculus; test: Hematotoxicity in B6D2F1 mouse assessed as platelet count at 10 mg/kg, po; format: organism-based; parameters: dose 10 mg/kg, route oral; conditions: in vivo
[2] = test system: Mus musculus; test: Hematotoxicity in B6D2F1 mouse assessed as platelet count at 20 mg/kg, po; format: organism-based; parameters: dose 20 mg/kg, route oral; conditions: in vivo
[3] = test system: Mus musculus; test: Hematotoxicity in B6D2F1 mouse assessed as RBC count at 5 mg/kg, po; format: organism-based; parameters: dose 5 mg/kg, route oral; conditions: in vivo
[4] = Antiproliferative activity against Hs683 cells after 72 hrs by MTT assay; format: functional, cell-based, Homo sapiens, Hs 683
How it was run: (§1)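 Cells cultured with each compound for three days; growth then read by the MTT colorimetric assay and reported as IC50 (µM).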

[5] = Antiproliferative activity against U373MG cells after 72 hrs by MTT assay; format: functional, cell-based, Homo sapiens, U-373MG ATCC; how it was run: as §1
[6] = test system: HCT-15; test: Antiproliferative activity against HCT15 cells after 72 hrs by MTT assay; format: functional, cell-based, Homo sapiens; how it was run: as §1
[7] = test system: LoVo; test: Antiproliferative activity against LoVo cells after 72 hrs by MTT assay; format: functional, cell-based, Homo sapiens; how it was run: as §1
[8] = test system: A549; test: Antiproliferative activity against A549 cells after 72 hrs by MTT assay; format: functional, cell-based, Homo sapiens; how it was run: as §1
[9] = test system: MCF7; test: Antiproliferative activity against MCF7 cells after 72 hrs by MTT assay; format: functional, cell-based, Homo sapiens; how it was run: as §1
[10] = Toxicity in ip dosed B6D2F1 mouse; format: organism-based; conditions: in vivo
How it was run: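 Acute MTD was set by a single i.p. dose to groups of three healthy female B6D2F1 mice, at 2.5, 5, 10, 20, 40, 80 and 160 mg/kg. The MTD is the dose just below the lowest dose that killed at least one mouse.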

[11] = test system: L1210; test: Antitumor activity in L1210 cells xenografted B6D2F1 mouse at 5 mg/kg, ip relative to control; format: functional; conditions: route intraperitoneal
How it was run: (§2)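 Mice grafted with L1210 leukaemia cells on day 0, then dosed i.p. four times weekly on days 1-4 and 8-11. Five mice per group. Outcome is %T/C, the median survival of treated over control. Kruskal-Wallis test followed by Dunn comparisons against control.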

[12] = test system: L1210; test: Antitumor activity in L1210 cells xenografted B6D2F1 mouse at 10 mg/kg, ip relative to control; format: functional; conditions: route intraperitoneal; how it was run: as §2
[13] = test system: L1210; test: Antitumor activity in L1210 cells xenografted B6D2F1 mouse at 20 mg/kg, ip relative to control; format: functional; conditions: route intraperitoneal; how it was run: as §2
[14] = test system: L1210; test: Antitumor activity in L1210 cells xenografted B6D2F1 mouse at 40 mg/kg, ip relative to control; format: functional; conditions: route intraperitoneal; how it was run: as §2
[15] = test system: L1210; test: Antitumor activity in L1210 cells xenografted B6D2F1 mouse at 2.5 mg/kg, ip relative to control; format: functional; conditions: route intraperitoneal; how it was run: as §2
[16] = test system: Mus musculus; test: Hematotoxicity in B6D2F1 mouse assessed as platelet count at 5 mg/kg, iv; format: organism-based; parameters: dose 5 mg/kg, route intravenous; conditions: in vivo
[17] = test system: Mus musculus; test: Hematotoxicity in B6D2F1 mouse assessed as platelet count at 10 mg/kg, iv; format: organism-based; parameters: dose 10 mg/kg, route intravenous; conditions: in vivo
[18] = test system: Mus musculus; test: Hematotoxicity in B6D2F1 mouse assessed as WBC count at 10 mg/kg, iv; format: organism-based; parameters: dose 10 mg/kg, route intravenous; conditions: in vivo
[19] = test system: Mus musculus; test: Hematotoxicity in B6D2F1 mouse assessed as RBC count at 5 mg/kg, iv; format: organism-based; parameters: dose 5 mg/kg, route intravenous; conditions: in vivo
[20] = test system: Mus musculus; test: Hematotoxicity in B6D2F1 mouse assessed as RBC count at 10 mg/kg, iv; format: organism-based; parameters: dose 10 mg/kg; conditions: in vivo
[21] = test system: Mus musculus; test: Hematotoxicity in B6D2F1 mouse assessed as WBC count at 5 mg/kg, iv; format: organism-based; parameters: dose 5 mg/kg, route intravenous; conditions: in vivo
[22] = test system: Mus musculus; test: Hematotoxicity in B6D2F1 mouse assessed as platelet count at 5 mg/kg, po; format: organism-based; parameters: dose 5 mg/kg, route oral; conditions: in vivo
[23] = test system: Mus musculus; test: Hematotoxicity in B6D2F1 mouse assessed as RBC count at 10 mg/kg, po; format: organism-based; parameters: dose 10 mg/kg, route oral; conditions: in vivo
[24] = test system: Mus musculus; test: Hematotoxicity in B6D2F1 mouse assessed as RBC count at 20 mg/kg, po; format: organism-based; parameters: dose 20 mg/kg, route oral; conditions: in vivo
[25] = test system: Mus musculus; test: Hematotoxicity in B6D2F1 mouse assessed as WBC count at 5 mg/kg, po; format: organism-based; parameters: dose 5 mg/kg, route oral; conditions: in vivo
[26] = test system: Mus musculus; test: Hematotoxicity in B6D2F1 mouse assessed as WBC count at 10 mg/kg, po; format: organism-based; parameters: dose 10 mg/kg, route oral; conditions: in vivo
[27] = test system: Mus musculus; test: Hematotoxicity in B6D2F1 mouse assessed as WBC count at 20 mg/kg, po; format: organism-based; parameters: dose 20 mg/kg, route oral; conditions: in vivo
[28] = Antitumor activity against mouse MXT-HI cells xenografted in B6D2F1 mouse at 20 mg/kg, ip relative to control; format: functional; conditions: route intraperitoneal
How it was run: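 MXT-HI mammary adenocarcinoma grafted s.c. onto female B6D2F1 mice. Dosing i.p., five injections weekly for three weeks from day 14 post-graft. Nine mice per group. Tumour surface area measured, and survival expressed as %T/C, the ratio of treated to control median survival time.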

[29] = test system: Mus musculus; test: Toxicity in B6D2F1 mouse at 40 mg/kg, ip; format: organism-based; parameters: dose 40 mg/kg, route intraperitoneal; conditions: in vivo
[30] = test system: Mus musculus; test: Hematotoxicity in B6D2F1 mouse assessed as platelet count at 40 mg/kg, po; format: organism-based; parameters: dose 40 mg/kg, route oral; conditions: in vivo
[31] = test system: L1210; test: Antitumor activity in L1210 cells xenografted B6D2F1 mouse at 80 mg/kg, ip relative to control; format: functional; conditions: route intraperitoneal; how it was run: as §2
[32] = test system: L1210; test: Antitumor activity in L1210 cells xenografted B6D2F1 mouse at 120 mg/kg, ip relative to control; format: functional; conditions: route intraperitoneal; how it was run: as §2
[33] = test system: Mus musculus; test: Hematotoxicity in B6D2F1 mouse assessed as RBC count at 40 mg/kg, po; format: organism-based; parameters: dose 40 mg/kg, route oral; conditions: in vivo
[34] = test system: Mus musculus; test: Hematotoxicity in B6D2F1 mouse assessed as WBC count at 40 mg/kg, po; format: organism-based; parameters: dose 40 mg/kg, route oral; conditions: in vivo
[35] = test system: Mus musculus; test: Toxicity in B6D2F1 mouse at 120 mg/kg, ip; format: organism-based; parameters: dose 120 mg/kg, route intraperitoneal; conditions: in vivo
How it was run: (§3)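 Healthy female B6D2F1 mice, 10 per group, dosed i.p. in DMSO/saline (5:95 v/v) three times weekly for five weeks at two levels set relative to MTD; sacrificed 3 days after final dose; platelet, RBC and WBC counted by Coulter counter.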

[36] = test system: Mus musculus; test: Hematotoxicity in ip dosed B6D2F1 mouse assessed as decrease in platelet count; format: organism-based; conditions: in vivo
How it was run: (§4)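 Healthy female B6D2F1 mice, 10 per group, dosed i.p. three times weekly for five weeks at two dose levels set relative to MTD. Vehicle DMSO/saline 5:95 v/v. Killed 3 days after the last dose; blood platelet, RBC and WBC counts taken with a Coulter counter.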

[37] = test system: Mus musculus; test: Hematotoxicity in ip dosed B6D2F1 mouse assessed as decrease in RBC count; format: organism-based; conditions: in vivo; how it was run: as §4
[38] = test system: Mus musculus; test: Hematotoxicity in B6D2F1 mouse assessed as RBC count at 2.5 mg/kg, po; format: organism-based; parameters: dose 2.5 mg/kg, route oral; conditions: in vivo
[39] = test system: Mus musculus; test: Hematotoxicity in B6D2F1 mouse assessed as platelet count at 2.5 mg/kg, iv; format: organism-based; parameters: dose 2.5 mg/kg, route intravenous; conditions: in vivo
[40] = test system: Mus musculus; test: Hematotoxicity in B6D2F1 mouse assessed as RBC count at 2.5 mg/kg, iv; format: organism-based; parameters: dose 2.5 mg/kg, route intravenous; conditions: in vivo
[41] = test system: Mus musculus; test: Hematotoxicity in B6D2F1 mouse assessed as WBC count at 2.5 mg/kg, iv; format: organism-based; parameters: dose 2.5 mg/kg, route intravenous; conditions: in vivo
[42] = test system: Mus musculus; test: Hematotoxicity in B6D2F1 mouse assessed as platelet count at 2.5 mg/kg, po; format: organism-based; parameters: dose 2.5 mg/kg, route oral; conditions: in vivo
[43] = test system: Mus musculus; test: Hematotoxicity in B6D2F1 mouse assessed as WBC count at 2.5 mg/kg, po; format: organism-based; parameters: dose 2.5 mg/kg, route oral; conditions: in vivo
[44] = test system: Mus musculus; test: Toxicity in B6D2F1 mouse at 80 mg/kg, ip; format: organism-based; parameters: dose 80 mg/kg, route intraperitoneal; conditions: in vivo; how it was run: as §3
[45] = species: Homo sapiens; test: Inhibition of human topoisomerase 2 at 50 uM by plasmid linearization assay

Row | SMILES | Activity [1] | Activity [2] | Activity [3] | IC50 ([4]; hs 683) [µM] | IC50 ([5]; u-373mg atcc) [µM] | IC50 ([6]; hct-15) [µM] | IC50 ([7]; lovo) [µM] | IC50 ([8]; a549) [µM] | IC50 ([9]; Homo sapiens, MCF7, 72 h) [µM] | MTD [10] [mg/kg] | Activity [11] [%] | Activity [12] [%] | Activity [13] [%] | Activity [14] [%] | Activity [16] | Activity [17] | Activity [19] | Activity [21] | Activity [23] | Activity [26] | further results
1 | CN(C)CCN1C(=O)c2cccc3cc(N)cc(c23)C1=O [AMONAFIDE] | 916 10^3 /uL | 806 10^3 /uL | 9.82 10^6 /uL | 3.9 | 3.5 | 5.2 | 2.7 | 3.8 | 5.8 | 40 | 140 | 122 | 121 | 49 | 461 10^3 /uL | 390 10^3 /uL | 8.59 10^6 /uL | 3.33 10^3 /uL | 10.05 10^6 /uL | 3.06 10^3 /uL | Activity [15]: 109%; Activity [18]: 3.07 10^3 /uL; Activity [20]: 9.54 10^6 /uL; Activity [22]: 892 10^3 /uL; Activity [24]: 9.54 10^6 /uL; Activity [25]: 3.26 10^3 /uL; Activity [27]: 2.93 10^3 /uL; Activity [28]: 143%; Activity [29]: Toxic
2 | CN(C)CCN1C(=O)c2cccc3cc(/N=C\c4cc(O)ccc4O)cc(c23)C1=O | 909 10^3 /uL | 1007 10^3 /uL | – | > 10 | 7.8 | > 10 | 8.4 | 9.1 | – | > 160 | – | 151 | 148 | 232 | 498 10^3 /uL | 443 10^3 /uL | 9.48 10^6 /uL | 3.09 10^3 /uL | 10.22 10^6 /uL | 2.36 10^3 /uL | Activity [30]: 1033 10^3 /uL; IC50 ([9]; mcf7): > 10 µM; Activity [31]: >300%; Activity [32]: 42%; Activity [18]: 3.05 10^3 /uL; Activity [20]: 9.54 10^6 /uL; Activity [24]: 9.92 10^6 /uL; Activity [33]: 7.87 10^6 /uL; Activity [27]: 2.17 10^3 /uL; Activity [34]: 4.07 10^3 /uL; Activity [35]: Toxic; Activity [36]: Toxic; Activity [37]: Toxic
3 | CC(=O)Nc1cc2c3c(cccc3c1)C(=O)N(CCN(C)C)C2=O | 922 10^3 /uL | – | 10.25 10^6 /uL | – | – | – | – | – | > 10 | 40 | 111 | 149 | >300 | 48 | 351 10^3 /uL | – | 9.59 10^6 /uL | 2.5 10^3 /uL | 9.64 10^6 /uL | 2.66 10^3 /uL | Activity [38]: 10.01 10^6 /uL; IC50 ([4]; Homo sapiens, Hs 683, 72 h): > 10 µM; IC50 ([5]; Homo sapiens, U373 MG, 72 h): 9 µM; IC50 ([6]; Homo sapiens, HCT-15, 72 h): 7.8 µM; IC50 ([7]; Homo sapiens, LoVo, 72 h): > 10 µM; IC50 ([8]; Homo sapiens, A549, 72 h): > 10 µM; Activity [31]: 47%; Activity [39]: 470 10^3 /uL; Activity [40]: 9.74 10^6 /uL; Activity [41]: 3.97 10^3 /uL; Activity [42]: 961 10^3 /uL; Activity [22]: 968 10^3 /uL; Activity [43]: 2.66 10^3 /uL; Activity [25]: 2.74 10^3 /uL; Activity [29]: Toxic; Activity [44]: Toxic; Activity [45]: Active
